Assay results: ChEMBL document CHEMBL3860039, “Structure-Activity Relationship and Signaling of New Chimeric CXCR4 Agonists” (J Med Chem, 2016)

What was measured:
[1] = target: T1, C-X-C chemokine receptor type 4 (Homo sapiens, UniProt P61073); assay: Displacement of [125I]-CXCL12 from HA-tagged human recombinant CXCR4 expressed in HEK293 cells incubated for 1 hr by gamma-radiation counting analysis; assay type: cell-based
[2] = target: T1, C-X-C chemokine receptor type 4; assay: Agonist activity at HA-tagged human CXCR4 receptor expressed in HEK293 cells co-transfected with Galphai1-91-RlucII, Gbeta1, and GFP10-G-gamma1 incubated for 7 mins by Galpha1 protein activation-based BRET assay; assay type: cell-based
Summary of the method: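 HEK293 cells (3 × 10^6 per 100 mm dish) co-transfected via polyethylenimine with HA-hCXCR4 plus Gαi1-91-RlucII, Gβ1, GFP10-Gγ1; replated at 24 h, 100 000 cells/well. At 48 h, washed in HBSS/0.1% BSA, exposed to ligand 10−12 to 10−5 M for 7 min, then coelenterazine-400A 5 μM final; BRET2 515/400 nm ratio. EC50 (Gαi dissociation) and Emax from three experiments in triplicate.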

T1 sequence (P61073 whole entry): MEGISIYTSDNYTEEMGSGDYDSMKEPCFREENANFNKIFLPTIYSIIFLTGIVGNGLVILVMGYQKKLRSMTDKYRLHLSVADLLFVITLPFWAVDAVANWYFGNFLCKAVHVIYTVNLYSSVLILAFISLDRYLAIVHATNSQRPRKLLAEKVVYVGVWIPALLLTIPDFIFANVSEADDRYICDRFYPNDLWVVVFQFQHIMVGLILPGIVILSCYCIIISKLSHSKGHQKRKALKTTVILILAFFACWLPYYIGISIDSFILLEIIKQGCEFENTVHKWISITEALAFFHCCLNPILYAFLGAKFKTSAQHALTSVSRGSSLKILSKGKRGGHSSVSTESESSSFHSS

Compound | IC50 [1] [nM] | also measured
CC(C)C[C@H](NC(=O)[C@H](CO)NC(=O)[C@@H](NC(=O)[C@H](C)NC(=O)[C@@H](N)CCCCN)C(C)C)C(=O)N[C@@H](CO)C(=O)N[C@@H](Cc1ccc(O)cc1)C(=O)N[C@@H](CCCNC(=N)N)C(=O)N[C@@H](CO)C(=O)N[C@@H](C)C(=O)NCCCC[C@H](NC(=O)[C@@H]1CSSC[C@H](NC(=O)[C@H](Cc2ccc3ccccc3c2)NC(=O)[C@H](CCCNC(=N)N)NC(=O)[C@@H](N)CCCNC(=N)N)C(=O)N[C@@H](Cc2ccc(O)cc2)C(=O)N[C@@H](CCCNC(=N)N)C(=O)N[C@@H](CCCCN)C(=O)N[C@H](CCCCN)C(=O)N2CCC[C@H]2C(=O)N[C@@H](Cc2ccc(O)cc2)C(=O)N[C@@H](CCCNC(=N)N)C(=O)N[C@@H](CCCNC(=N)N)C(=O)N1)C(=O)O | 353 | –
CC(C)C[C@H](NC(=O)[C@H](CO)NC(=O)[C@@H](NC(=O)[C@@H]1Cc2ccccc2CN1C(=O)[C@@H](N)CCCCN)C(C)C)C(=O)N[C@@H](CO)C(=O)N[C@@H](Cc1ccc(O)cc1)C(=O)N[C@@H](CCCNC(=N)N)C(=O)N[C@@H](CO)C(=O)N[C@@H](C)C(=O)NCCCC[C@H](NC(=O)[C@@H]1CSSC[C@H](NC(=O)[C@H](Cc2ccc3ccccc3c2)NC(=O)[C@H](CCCNC(=N)N)NC(=O)[C@@H](N)CCCNC(=N)N)C(=O)N[C@@H](Cc2ccc(O)cc2)C(=O)N[C@@H](CCCNC(=N)N)C(=O)N[C@@H](CCCCN)C(=O)N[C@H](CCCCN)C(=O)N2CCC[C@H]2C(=O)N[C@@H](Cc2ccc(O)cc2)C(=O)N[C@@H](CCCNC(=N)N)C(=O)N[C@@H](CCCNC(=N)N)C(=O)N1)C(=O)O | 222 | –
CC(C)C[C@H](NC(=O)[C@H](CO)NC(=O)[C@@H](NC(=O)C1(NC(=O)[C@@H](N)CCCCN)Cc2ccccc2C1)C(C)C)C(=O)N[C@@H](CO)C(=O)N[C@@H](Cc1ccc(O)cc1)C(=O)N[C@@H](CCCNC(=N)N)C(=O)N[C@@H](CO)C(=O)N[C@@H](C)C(=O)NCCCC[C@H](NC(=O)[C@@H]1CSSC[C@H](NC(=O)[C@H](Cc2ccc3ccccc3c2)NC(=O)[C@H](CCCNC(=N)N)NC(=O)[C@@H](N)CCCNC(=N)N)C(=O)N[C@@H](Cc2ccc(O)cc2)C(=O)N[C@@H](CCCNC(=N)N)C(=O)N[C@@H](CCCCN)C(=O)N[C@H](CCCCN)C(=O)N2CCC[C@H]2C(=O)N[C@@H](Cc2ccc(O)cc2)C(=O)N[C@@H](CCCNC(=N)N)C(=O)N[C@@H](CCCNC(=N)N)C(=O)N1)C(=O)O | 137 | –
CCCC[C@H](N)C(=O)N1CCC[C@H]1C(=O)N[C@H](C(=O)N[C@@H](CO)C(=O)N[C@@H](CC(C)C)C(=O)N[C@@H](CO)C(=O)N[C@@H](Cc1ccc(O)cc1)C(=O)N[C@@H](CCCNC(=N)N)C(=O)N[C@@H](CO)C(=O)N[C@@H](C)C(=O)NCCCC[C@H](NC(=O)[C@@H]1CSSC[C@H](NC(=O)[C@H](Cc2ccc3ccccc3c2)NC(=O)[C@H](CCCNC(=N)N)NC(=O)[C@@H](N)CCCNC(=N)N)C(=O)N[C@@H](Cc2ccc(O)cc2)C(=O)N[C@@H](CCCNC(=N)N)C(=O)N[C@@H](CCCCN)C(=O)N[C@H](CCCCN)C(=O)N2CCC[C@H]2C(=O)N[C@@H](Cc2ccc(O)cc2)C(=O)NC(CCCNC(=N)N)C(=O)N[C@@H](CCCNC(=N)N)C(=O)N1)C(=O)O)C(C)C (stereo not given in full) | 267 | –
CC(C)C[C@H](NC(=O)[C@H](CO)NC(=O)[C@@H](NC(=O)[C@@H]1CCCN1)C(C)C)C(=O)N[C@@H](CO)C(=O)N[C@@H](Cc1ccc(O)cc1)C(=O)N[C@@H](CCCNC(=N)N)C(=O)N[C@@H](CO)C(=O)N[C@@H](C)C(=O)NCCCC[C@H](NC(=O)[C@@H]1CSSC[C@H](NC(=O)[C@H](Cc2ccc3ccccc3c2)NC(=O)[C@H](CCCNC(=N)N)NC(=O)[C@@H](N)CCCNC(=N)N)C(=O)N[C@@H](Cc2ccc(O)cc2)C(=O)N[C@@H](CCCNC(=N)N)C(=O)N[C@@H](CCCCN)C(=O)N[C@H](CCCCN)C(=O)N2CCC[C@H]2C(=O)N[C@@H](Cc2ccc(O)cc2)C(=O)N[C@@H](CCCNC(=N)N)C(=O)N[C@@H](CCCNC(=N)N)C(=O)N1)C(=O)O | 548 | –
CC(C)C[C@H](NC(=O)[C@H](CO)NC(=O)[C@@H](NC(=O)[C@@H]1CCCN1C(=O)[C@@H](N)CCCCN)C(C)C)C(=O)N[C@@H](CO)C(=O)N[C@@H](Cc1ccc(O)cc1)C(=O)NCCOCCOCCOCCC(=O)NCCCC[C@H](NC(=O)[C@@H]1CSSC[C@H](NC(=O)[C@H](Cc2ccc3ccccc3c2)NC(=O)[C@H](CCCNC(=N)N)NC(=O)[C@@H](N)CCCNC(=N)N)C(=O)N[C@@H](Cc2ccc(O)cc2)C(=O)N[C@@H](CCCNC(=N)N)C(=O)N[C@@H](CCCCN)C(=O)N[C@H](CCCCN)C(=O)N2CCC[C@H]2C(=O)N[C@@H](Cc2ccc(O)cc2)C(=O)N[C@@H](CCCNC(=N)N)C(=O)N[C@@H](CCCNC(=N)N)C(=O)N1)C(=O)O | 437 | EC50 [2]: 61 nM; Emax [2]: 24%
CC(C)C[C@H](NC(=O)[C@H](CO)NC(=O)[C@@H](NC(=O)[C@H]1CCCN1C(=O)[C@@H](N)CCCCN)C(C)C)C(=O)N[C@@H](CO)C(=O)N[C@@H](Cc1ccc(O)cc1)C(=O)N[C@@H](CCCNC(=N)N)C(=O)N[C@@H](CO)C(=O)N[C@@H](C)C(=O)NCCCC[C@H](NC(=O)[C@@H]1CSSC[C@H](NC(=O)[C@H](Cc2ccc3ccccc3c2)NC(=O)[C@H](CCCNC(=N)N)NC(=O)[C@@H](N)CCCNC(=N)N)C(=O)N[C@@H](Cc2ccc(O)cc2)C(=O)N[C@@H](CCCNC(=N)N)C(=O)N[C@@H](CCCCN)C(=O)N[C@H](CCCCN)C(=O)N2CCC[C@H]2C(=O)N[C@@H](Cc2ccc(O)cc2)C(=O)N[C@@H](CCCNC(=N)N)C(=O)N[C@@H](CCCNC(=N)N)C(=O)N1)C(=O)O | – | IC50 ([1]; hek293): 151 nM
CC(C)C[C@H](NC(=O)[C@H](CO)NC(=O)[C@@H](N)C(C)C)C(=O)N[C@@H](CO)C(=O)N[C@@H](Cc1ccc(O)cc1)C(=O)N[C@@H](CCCNC(=N)N)C(=O)N[C@@H](CO)C(=O)N[C@@H](C)C(=O)NCCCC[C@H](NC(=O)[C@@H]1CSSC[C@H](NC(=O)[C@H](Cc2ccc3ccccc3c2)NC(=O)[C@H](CCCNC(=N)N)NC(=O)[C@@H](N)CCCNC(=N)N)C(=O)N[C@@H](Cc2ccc(O)cc2)C(=O)N[C@@H](CCCNC(=N)N)C(=O)N[C@@H](CCCCN)C(=O)N[C@H](CCCCN)C(=O)N2CCC[C@H]2C(=O)N[C@@H](Cc2ccc(O)cc2)C(=O)N[C@@H](CCCNC(=N)N)C(=O)N[C@@H](CCCNC(=N)N)C(=O)N1)C(=O)O | 95 | –
CC(C)[C@H](NC(=O)[C@@H]1CCCN1C(=O)[C@@H](N)CCCCN)C(=O)N[C@@H](CO)C(=O)N[C@@H](C)C(=O)N[C@@H](CO)C(=O)N[C@@H](Cc1ccc(O)cc1)C(=O)N[C@@H](CCCNC(=N)N)C(=O)N[C@@H](CO)C(=O)N[C@@H](C)C(=O)NCCCC[C@H](NC(=O)[C@@H]1CSSC[C@H](NC(=O)[C@H](Cc2ccc3ccccc3c2)NC(=O)[C@H](CCCNC(=N)N)NC(=O)[C@@H](N)CCCNC(=N)N)C(=O)N[C@@H](Cc2ccc(O)cc2)C(=O)N[C@@H](CCCNC(=N)N)C(=O)N[C@@H](CCCCN)C(=O)N[C@H](CCCCN)C(=O)N2CCC[C@H]2C(=O)N[C@@H](Cc2ccc(O)cc2)C(=O)N[C@@H](CCCNC(=N)N)C(=O)N[C@@H](CCCNC(=N)N)C(=O)N1)C(=O)O | 171 | –
CC(C)C[C@H](NC(=O)[C@H](CO)NC(=O)[C@H](Cc1ccccc1)N(C)C(=O)[C@@H]1CCCN1C(=O)[C@@H](N)CCCCN)C(=O)N[C@@H](CO)C(=O)N[C@@H](Cc1ccc(O)cc1)C(=O)N[C@@H](CCCNC(=N)N)C(=O)N[C@@H](CO)C(=O)N[C@@H](C)C(=O)NCCCC[C@H](NC(=O)[C@@H]1CSSC[C@H](NC(=O)[C@H](Cc2ccc3ccccc3c2)NC(=O)[C@H](CCCNC(=N)N)NC(=O)[C@@H](N)CCCNC(=N)N)C(=O)N[C@@H](Cc2ccc(O)cc2)C(=O)N[C@@H](CCCNC(=N)N)C(=O)N[C@@H](CCCCN)C(=O)N[C@H](CCCCN)C(=O)N2CCC[C@H]2C(=O)N[C@@H](Cc2ccc(O)cc2)C(=O)N[C@@H](CCCNC(=N)N)C(=O)N[C@@H](CCCNC(=N)N)C(=O)N1)C(=O)O | 678 | –
CC(C)C[C@H](NC(=O)[C@H](CO)NC(=O)[C@H](C(C)C)N(C)C(=O)[C@@H]1CCCN1C(=O)[C@@H](N)CCCCN)C(=O)N[C@@H](CO)C(=O)N[C@@H](Cc1ccc(O)cc1)C(=O)N[C@@H](CCCNC(=N)N)C(=O)N[C@@H](CO)C(=O)N[C@@H](C)C(=O)NCCCC[C@H](NC(=O)[C@@H]1CSSC[C@H](NC(=O)[C@H](Cc2ccc3ccccc3c2)NC(=O)[C@H](CCCNC(=N)N)NC(=O)[C@@H](N)CCCNC(=N)N)C(=O)N[C@@H](Cc2ccc(O)cc2)C(=O)N[C@@H](CCCNC(=N)N)C(=O)N[C@@H](CCCCN)C(=O)N[C@H](CCCCN)C(=O)N2CCC[C@H]2C(=O)N[C@@H](Cc2ccc(O)cc2)C(=O)N[C@@H](CCCNC(=N)N)C(=O)N[C@@H](CCCNC(=N)N)C(=O)N1)C(=O)O | 127 | –
CC(C)C[C@H](NC(=O)[C@H](CO)NC(=O)[C@@H](NC(=O)[C@@H]1CCCN1C(=O)[C@@H](N)CCCCN)C(C)C)C(=O)N[C@@H](CO)C(=O)N[C@@H](C)C(=O)N[C@@H](CCCNC(=N)N)C(=O)N[C@@H](CO)C(=O)N[C@@H](C)C(=O)NCCCC[C@H](NC(=O)[C@@H]1CSSC[C@H](NC(=O)[C@H](Cc2ccc3ccccc3c2)NC(=O)[C@H](CCCNC(=N)N)NC(=O)[C@@H](N)CCCNC(=N)N)C(=O)N[C@@H](Cc2ccc(O)cc2)C(=O)N[C@@H](CCCNC(=N)N)C(=O)N[C@@H](CCCCN)C(=O)N[C@H](CCCCN)C(=O)N2CCC[C@H]2C(=O)N[C@@H](Cc2ccc(O)cc2)C(=O)N[C@@H](CCCNC(=N)N)C(=O)N[C@@H](CCCNC(=N)N)C(=O)N1)C(=O)O | 230 | –
CC(C)C[C@H](NC(=O)[C@H](CO)NC(=O)[C@@H](NC(=O)[C@@H]1CCCN1C(=O)[C@H](C)N)C(C)C)C(=O)N[C@@H](CO)C(=O)N[C@@H](Cc1ccc(O)cc1)C(=O)N[C@@H](CCCNC(=N)N)C(=O)N[C@@H](CO)C(=O)N[C@@H](C)C(=O)NCCCC[C@H](NC(=O)[C@@H]1CSSC[C@H](NC(=O)[C@H](Cc2ccc3ccccc3c2)NC(=O)[C@H](CCCNC(=N)N)NC(=O)[C@@H](N)CCCNC(=N)N)C(=O)N[C@@H](Cc2ccc(O)cc2)C(=O)N[C@@H](CCCNC(=N)N)C(=O)N[C@@H](CCCCN)C(=O)N[C@H](CCCCN)C(=O)N2CCC[C@H]2C(=O)N[C@@H](Cc2ccc(O)cc2)C(=O)N[C@@H](CCCNC(=N)N)C(=O)N[C@@H](CCCNC(=N)N)C(=O)N1)C(=O)O | 282 | –
